In ChEMBL document CHEMBL2385076, “Discovery of 2-((1H-benzo[d]imidazol-1-yl)methyl)-4H-pyrido[1,2-a]pyrimidin-4-ones as novel PKM2 activators” (Bioorg Med Chem Lett, 2013):
Calls of active or inactive are those of the source. The calls are words filed in the database; no cut-off is given here.

Key:
[1] = target: Beta-2 adrenergic receptor (Homo sapiens) (UniProt P07550); experiment: Binding affinity to human beta-2 adrenergic receptor by radioligand binding assay
In short: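 CEREP panel binding measured by displacement of an agonist radioligand.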

[2] = target: Myosin light chain kinase 2, skeletal/cardiac muscle (Homo sapiens) (UniProt Q9H1R3); experiment: Inhibition of MYLK2 (unknown origin)
[3] = target: Serine/threonine-protein kinase TAO2 (Homo sapiens) (UniProt Q9UL54); experiment: Inhibition of TAOK2 (unknown origin)
[4] = target: Serine/threonine-protein kinase Chk1 (Homo sapiens) (UniProt O14757); experiment: Inhibition of CHEK1 (unknown origin)
[5] = target: Aurora kinase A (Homo sapiens) (UniProt O14965); experiment: Inhibition of AURKA (unknown origin)
Chain of Aurora kinase A (Homo sapiens) (O14965 whole entry): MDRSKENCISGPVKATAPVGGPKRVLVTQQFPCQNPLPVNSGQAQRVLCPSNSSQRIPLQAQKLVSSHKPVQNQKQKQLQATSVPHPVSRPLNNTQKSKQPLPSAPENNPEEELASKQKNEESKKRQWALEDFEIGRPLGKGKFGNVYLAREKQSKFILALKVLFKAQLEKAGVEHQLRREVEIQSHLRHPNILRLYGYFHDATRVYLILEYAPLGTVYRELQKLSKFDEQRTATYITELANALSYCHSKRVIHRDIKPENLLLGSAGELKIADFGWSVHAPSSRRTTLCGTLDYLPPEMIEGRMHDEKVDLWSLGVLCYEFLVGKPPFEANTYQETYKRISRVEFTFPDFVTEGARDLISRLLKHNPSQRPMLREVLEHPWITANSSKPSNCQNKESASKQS

[6] = species on record: Homo sapiens; experiment: Binding affinity to sodium channel site 2 (unknown origin) by radioligand binding assay
In short: (§1)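 CEREP panel binding measured by displacement of an antagonist radioligand.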

[7] = tested on: Salmonella typhimurium; experiment: Genotoxicity in Salmonella typhimurium by Ames test; assay type: toxicity, organism-based; conditions: salmonella enterica subsp. enterica serovar typhimurium
[8] = target: Casein kinase II subunit alpha' (Homo sapiens) (UniProt P19784); experiment: Inhibition of CSNK2A2 (unknown origin)
Chain of Casein kinase II subunit alpha' (Homo sapiens) (P19784 whole entry, looked up): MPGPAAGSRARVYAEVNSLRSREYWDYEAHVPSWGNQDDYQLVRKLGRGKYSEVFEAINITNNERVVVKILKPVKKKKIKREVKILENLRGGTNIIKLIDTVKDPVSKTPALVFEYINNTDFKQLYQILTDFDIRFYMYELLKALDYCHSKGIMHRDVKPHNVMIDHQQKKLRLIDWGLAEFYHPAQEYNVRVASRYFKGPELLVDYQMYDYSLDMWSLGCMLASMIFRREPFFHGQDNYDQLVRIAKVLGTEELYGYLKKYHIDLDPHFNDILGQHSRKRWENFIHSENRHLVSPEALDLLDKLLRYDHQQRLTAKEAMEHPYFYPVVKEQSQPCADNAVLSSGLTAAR

[9] = species on record: Homo sapiens; experiment: Binding affinity to L-type calcium channel diltiazem binding site (unknown origin) by radioligand binding assay
[10] = target: 3-phosphoinositide-dependent protein kinase 1 (Homo sapiens) (UniProt O15530); experiment: Inhibition of PDK1 (unknown origin)
[11] = target: Sodium-dependent serotonin transporter (Homo sapiens) (UniProt P31645); experiment: Binding affinity to human 5-HT transporter by radioligand binding assay; in short: as §1
[12] = target: Tyrosine-protein kinase JAK3 (Homo sapiens) (UniProt P52333); experiment: Inhibition of JAK3 (unknown origin)
Chain of Tyrosine-protein kinase JAK3 (Homo sapiens) (P52333 whole entry): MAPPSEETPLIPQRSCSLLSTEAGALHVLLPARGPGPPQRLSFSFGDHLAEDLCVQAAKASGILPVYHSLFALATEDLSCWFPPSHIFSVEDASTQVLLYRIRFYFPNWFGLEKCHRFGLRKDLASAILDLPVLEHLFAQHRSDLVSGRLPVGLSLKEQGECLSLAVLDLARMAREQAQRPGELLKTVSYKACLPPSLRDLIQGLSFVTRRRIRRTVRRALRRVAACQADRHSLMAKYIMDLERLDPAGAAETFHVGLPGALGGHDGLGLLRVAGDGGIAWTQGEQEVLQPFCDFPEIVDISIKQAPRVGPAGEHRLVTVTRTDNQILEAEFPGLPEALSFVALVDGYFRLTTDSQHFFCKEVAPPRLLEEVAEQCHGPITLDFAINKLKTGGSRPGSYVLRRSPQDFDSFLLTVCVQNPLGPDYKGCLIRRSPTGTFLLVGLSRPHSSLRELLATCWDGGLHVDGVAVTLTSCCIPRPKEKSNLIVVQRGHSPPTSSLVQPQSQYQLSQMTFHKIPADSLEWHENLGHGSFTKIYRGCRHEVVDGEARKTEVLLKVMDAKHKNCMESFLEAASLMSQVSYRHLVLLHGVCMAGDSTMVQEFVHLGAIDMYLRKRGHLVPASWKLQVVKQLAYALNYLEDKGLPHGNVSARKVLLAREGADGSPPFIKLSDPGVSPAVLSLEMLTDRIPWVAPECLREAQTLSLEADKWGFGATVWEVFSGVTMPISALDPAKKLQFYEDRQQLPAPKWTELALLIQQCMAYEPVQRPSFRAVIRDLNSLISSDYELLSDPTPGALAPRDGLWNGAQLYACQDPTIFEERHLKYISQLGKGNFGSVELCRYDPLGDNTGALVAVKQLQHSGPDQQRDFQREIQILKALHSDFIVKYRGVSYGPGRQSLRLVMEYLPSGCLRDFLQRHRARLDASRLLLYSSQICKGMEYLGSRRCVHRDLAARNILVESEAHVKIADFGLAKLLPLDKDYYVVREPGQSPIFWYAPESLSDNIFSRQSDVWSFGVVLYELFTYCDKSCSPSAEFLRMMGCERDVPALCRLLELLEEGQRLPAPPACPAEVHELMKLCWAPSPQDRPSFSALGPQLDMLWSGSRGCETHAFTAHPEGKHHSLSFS

[13] = target: Glycogen synthase kinase-3 beta (Homo sapiens) (UniProt P49841); experiment: Inhibition of GSK3B (unknown origin)
[14] = target: Serine/threonine-protein kinase Chk2 (Homo sapiens) (UniProt O96017); experiment: Inhibition of CHEK2 (unknown origin)
Chain of Serine/threonine-protein kinase Chk2 (Homo sapiens) (O96017 whole entry): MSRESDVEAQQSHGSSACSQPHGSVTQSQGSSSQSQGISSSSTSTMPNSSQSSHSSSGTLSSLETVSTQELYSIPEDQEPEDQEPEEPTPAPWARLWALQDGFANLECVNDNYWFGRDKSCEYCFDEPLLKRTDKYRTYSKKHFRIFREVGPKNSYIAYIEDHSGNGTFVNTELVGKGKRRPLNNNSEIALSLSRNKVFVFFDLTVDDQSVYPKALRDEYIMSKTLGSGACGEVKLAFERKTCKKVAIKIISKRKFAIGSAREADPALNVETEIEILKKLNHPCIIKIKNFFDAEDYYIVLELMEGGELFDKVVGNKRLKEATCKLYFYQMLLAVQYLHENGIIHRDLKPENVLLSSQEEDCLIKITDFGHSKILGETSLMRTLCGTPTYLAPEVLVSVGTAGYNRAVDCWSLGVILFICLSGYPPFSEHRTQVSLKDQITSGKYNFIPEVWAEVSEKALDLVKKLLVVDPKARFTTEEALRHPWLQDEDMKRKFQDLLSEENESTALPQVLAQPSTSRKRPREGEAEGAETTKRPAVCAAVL

[15] = target: Fibroblast growth factor receptor 1 (Homo sapiens) (UniProt P11362); experiment: Inhibition of FGFR1 (unknown origin)
[16] = target: RAC-alpha serine/threonine-protein kinase (Homo sapiens) (UniProt P31749); experiment: Inhibition of AKT1 (unknown origin)
[17] = target: Pyruvate kinase PKM (Homo sapiens, UniProt P14618); experiment: Activation of human PKM2 assessed as production of ATP at infinite concentration after 10 mins by lactate dehydrogenase-coupled enzyme assay relative to FBP
In short: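 Coupled to lactate dehydrogenase, NADH loss read as the drop in absorbance at 340 nm. Reaction: 2nM human PKM2 (cleaved N-term his, 1-531), 2 mM PEP, 0.35 mM NADH, 4 units/mL LDH in 50 mM Tris pH 7.5 with KCl and 5 mM MgCl2. Compound preincubated 10 minutes at 32 °C, then 0.5mM ADP starts the reaction. Duplicates; 10-point curves; asymptote max = % activation at infinite concentration.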

[18] = target: Serine/threonine-protein kinase Sgk1 (Homo sapiens) (UniProt O00141); experiment: Inhibition of SGK (unknown origin)
Chain of Serine/threonine-protein kinase Sgk1 (Homo sapiens) (O00141 whole entry): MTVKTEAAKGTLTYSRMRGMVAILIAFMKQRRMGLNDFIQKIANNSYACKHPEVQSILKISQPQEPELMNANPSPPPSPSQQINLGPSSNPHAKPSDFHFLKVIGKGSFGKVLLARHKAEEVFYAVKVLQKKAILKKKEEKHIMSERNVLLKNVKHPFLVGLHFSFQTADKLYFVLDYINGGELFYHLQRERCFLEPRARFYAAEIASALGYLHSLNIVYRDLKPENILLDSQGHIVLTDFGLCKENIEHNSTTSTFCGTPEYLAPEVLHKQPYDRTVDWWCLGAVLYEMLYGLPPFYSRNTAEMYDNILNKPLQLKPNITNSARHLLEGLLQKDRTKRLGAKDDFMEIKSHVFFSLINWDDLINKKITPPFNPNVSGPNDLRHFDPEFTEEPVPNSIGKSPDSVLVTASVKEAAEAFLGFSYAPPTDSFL

[19] = target: Calcium/calmodulin-dependent protein kinase type II subunit alpha (Homo sapiens) (UniProt Q9UQM7); experiment: Inhibition of CAMK2A (unknown origin)
[20] = target: Serine/threonine-protein kinase mTOR (Homo sapiens) (UniProt P42345); experiment: Inhibition of mTOR (unknown origin)
[21] = tested on: JHH2; experiment: Antiproliferative activity against human JHH2 cells at 10 uM after 5 days; assay type: functional, cell-based
In short: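 Cells plated in Optimem-GlutaMax medium and cultured overnight before exposure to 10 µM compound. Viability measured with CytoTox-Glo after 5 days of treatment.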

[22] = target: Casein kinase I isoform alpha (Homo sapiens) (UniProt P48729); experiment: Inhibition of CSNK1A1 (unknown origin)
[23] = target: Serine/threonine-protein kinase Nek2 (Homo sapiens) (UniProt P51955); experiment: Inhibition of NEK2 (unknown origin)
Chain of Serine/threonine-protein kinase Nek2 (Homo sapiens) (P51955 whole entry): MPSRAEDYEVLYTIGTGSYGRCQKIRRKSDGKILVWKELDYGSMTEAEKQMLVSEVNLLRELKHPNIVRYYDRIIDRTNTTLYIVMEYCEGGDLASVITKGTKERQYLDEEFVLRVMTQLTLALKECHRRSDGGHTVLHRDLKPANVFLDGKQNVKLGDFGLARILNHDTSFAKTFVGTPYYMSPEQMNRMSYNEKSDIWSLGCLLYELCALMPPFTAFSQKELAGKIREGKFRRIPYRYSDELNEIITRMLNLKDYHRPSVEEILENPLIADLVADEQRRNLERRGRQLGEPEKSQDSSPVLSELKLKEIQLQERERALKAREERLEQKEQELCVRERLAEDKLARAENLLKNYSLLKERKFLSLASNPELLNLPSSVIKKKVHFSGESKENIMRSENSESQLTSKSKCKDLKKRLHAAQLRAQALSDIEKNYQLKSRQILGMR

[24] = target: Serine/threonine-protein kinase 3 (Homo sapiens) (UniProt Q13188); experiment: Inhibition of STK3 (unknown origin)
Chain of Serine/threonine-protein kinase 3 (Homo sapiens) (Q13188 whole entry): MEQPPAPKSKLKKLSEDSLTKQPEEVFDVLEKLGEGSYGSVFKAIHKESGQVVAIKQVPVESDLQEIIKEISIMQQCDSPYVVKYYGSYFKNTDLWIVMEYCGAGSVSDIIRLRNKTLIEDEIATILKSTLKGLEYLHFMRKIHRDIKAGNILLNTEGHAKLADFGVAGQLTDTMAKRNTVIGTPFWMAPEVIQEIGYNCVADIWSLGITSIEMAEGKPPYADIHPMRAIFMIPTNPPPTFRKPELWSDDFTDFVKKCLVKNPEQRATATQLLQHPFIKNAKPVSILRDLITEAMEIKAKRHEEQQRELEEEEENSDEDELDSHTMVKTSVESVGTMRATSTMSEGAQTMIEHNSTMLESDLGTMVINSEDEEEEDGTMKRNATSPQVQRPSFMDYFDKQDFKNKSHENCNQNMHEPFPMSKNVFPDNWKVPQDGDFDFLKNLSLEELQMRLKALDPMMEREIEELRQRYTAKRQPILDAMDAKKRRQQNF

[25] = target: Serine/threonine-protein kinase pim-2 (Homo sapiens) (UniProt Q9P1W9); experiment: Inhibition of PIM2 (unknown origin)
Chain of Serine/threonine-protein kinase pim-2 (Homo sapiens) (Q9P1W9 whole entry, looked up): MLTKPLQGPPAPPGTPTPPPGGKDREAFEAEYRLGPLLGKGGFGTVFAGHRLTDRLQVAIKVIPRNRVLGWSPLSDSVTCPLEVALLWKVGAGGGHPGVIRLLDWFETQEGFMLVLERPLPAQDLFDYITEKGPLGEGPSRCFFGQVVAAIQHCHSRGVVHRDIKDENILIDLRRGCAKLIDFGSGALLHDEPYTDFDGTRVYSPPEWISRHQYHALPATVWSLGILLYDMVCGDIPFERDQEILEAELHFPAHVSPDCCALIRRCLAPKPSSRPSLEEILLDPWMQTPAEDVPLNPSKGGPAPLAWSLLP

[26] = target: CDK2/Cyclin A2 (Homo sapiens) (UniProt P24941+P20248); experiment: Inhibition of CDK2/cyclin A (unknown origin); assay type: protein-complex assay
[27] = target: Histamine H1 receptor (Homo sapiens) (UniProt P35367); experiment: Binding affinity to human histamine H1 receptor by radioligand binding assay; in short: as §1
Chain of Histamine H1 receptor (Homo sapiens) (P35367 whole entry): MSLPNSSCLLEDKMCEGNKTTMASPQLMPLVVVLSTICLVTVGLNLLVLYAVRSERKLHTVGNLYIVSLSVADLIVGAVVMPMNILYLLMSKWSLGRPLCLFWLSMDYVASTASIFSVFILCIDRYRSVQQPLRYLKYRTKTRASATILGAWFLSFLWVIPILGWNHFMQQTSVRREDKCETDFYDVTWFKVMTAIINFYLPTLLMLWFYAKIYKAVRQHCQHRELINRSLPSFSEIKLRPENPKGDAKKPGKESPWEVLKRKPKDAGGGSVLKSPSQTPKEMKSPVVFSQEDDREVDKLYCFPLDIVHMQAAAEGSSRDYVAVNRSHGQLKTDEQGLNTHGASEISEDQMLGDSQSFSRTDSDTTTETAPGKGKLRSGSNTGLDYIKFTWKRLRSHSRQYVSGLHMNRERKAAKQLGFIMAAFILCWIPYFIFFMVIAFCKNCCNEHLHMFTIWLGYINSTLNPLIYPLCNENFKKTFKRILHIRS

Chain of Beta-2 adrenergic receptor (Homo sapiens) (P07550 whole entry, looked up): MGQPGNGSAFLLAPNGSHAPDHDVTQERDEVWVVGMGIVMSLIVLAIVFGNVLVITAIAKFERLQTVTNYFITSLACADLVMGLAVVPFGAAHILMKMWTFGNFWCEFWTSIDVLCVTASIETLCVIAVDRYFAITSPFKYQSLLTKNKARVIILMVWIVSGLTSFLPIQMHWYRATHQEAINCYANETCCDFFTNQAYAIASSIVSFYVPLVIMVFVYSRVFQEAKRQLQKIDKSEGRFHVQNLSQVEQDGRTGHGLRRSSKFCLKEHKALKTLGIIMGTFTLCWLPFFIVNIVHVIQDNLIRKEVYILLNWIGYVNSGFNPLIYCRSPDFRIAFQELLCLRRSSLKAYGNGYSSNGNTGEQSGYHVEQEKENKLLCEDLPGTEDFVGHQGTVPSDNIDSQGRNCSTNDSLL

Cc1cccc2nc(Cn3cnc4ccccc43)cc(=O)n12
Activity [1]: inactive
inhibition [2]: inactive
inhibition [3]: inactive
inhibition [4]: inactive
inhibition [5]: inactive
Activity [6]: inactive
Activity [7]: Non-toxic
inhibition [8]: inactive
Activity [9]: inactive
inhibition [10]: inactive
Activity [11]: inactive
inhibition [12]: inactive
inhibition [13]: inactive
inhibition [14]: inactive
inhibition [15]: inactive
inhibition [16]: inactive
max activation [17]: 198%
inhibition [18]: inactive
inhibition [19]: inactive
inhibition [20]: inactive
Activity [21]: inactive
inhibition [22]: inactive
inhibition [23]: inactive
inhibition [24]: inactive
inhibition [25]: inactive
inhibition [26]: inactive
Activity [27]: inactive
